Results on twelve compounds are retold here after ChEMBL document CHEMBL1147088, “Small molecule obatoclax (GX15-070) antagonizes MCL-1 and overcomes MCL-1-mediated resistance to apoptosis” (Proc Natl Acad Sci U S A, 2007).

Molecules are shown by their SMILES. Activity calls are given as the source filed them. The rule behind the calls is not given here. A value given as a limit tells only on which side of the number the result lay.

One test has as its system KB. Briefly: Depletion of cytochrome c in mitochondria of human KB cells at 2.0 uM. The test is classed as functional, cell-based. The essentials:
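Mitochondria isolated from KB cells were incubated 30 min at 37°C with DMSO or compound, then reisolated. Mitochondrial pellet and post-mitochondrial supernatant were analysed by SDS/PAGE and cytochrome c immunoblot, with actin and a control protein as loading controls.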
Regarding `CC[C@H](C)[C@H](NC(=O)[C@H](CC(N)=O)NC(=O)[C@H](CCCNC(=N)N)NC(=O)[C@@H](NC(=O)[C@@H](NC(=O)[C@H](CC(=O)O)NC(=O)[C@@H](N)CCC(=O)O)[C@@H](C)CC)[C@@H](C)CC)C(=O)N[C@@H](C)C(=O)N[C@@H](CCCNC(=N)N)C(=O)N[C@@H](Cc1cnc[nH]1)C(=O)N[C@@H](CC(C)C)C(=O)N[C@@H](C)C(=O)N[C@@H](CCC(N)=O)C(=O)N[C@H](C(=O)NCC(=O)N[C@@H](CC(=O)O)C(=O)N[C@@H](CO)C(=O)N[C@@H](CCSC)C(=O)N[C@@H](CC(=O)O)C(=O)N[C@@H](CCCNC(=N)N)C(=O)O)C(C)C`, the result was Active.

The test system of the next test is Saccharomyces cerevisiae. Briefly: Growth inhibition of Saccharomyces cerevisiae W301. It counts as functional, organism-based. The essentials:
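W301 yeast transformed with BCL-family/BAX/BAK or control vectors, then grown in synthetic complete medium with 2% raffinose and 2% galactose. Seeded at 0.01 OD units and shaken 48 h at 30°C. Compound or vehicle was added to growth medium with final DMSO 0.67%. Cell density was the read-out, and IC50 values were recorded.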
For orientation: IC50 means the concentration needed to halve the response being measured. Read a high IC50 as a need for much substance. As to `CC[C@@]1(O)C(=O)OCc2c1cc1n(c2=O)Cc2cc3ccccc3nc2-1` [CAMPTOTHECIN], the IC50 is > 200 µM.

Turning to `COc1cccc2c1C(=O)c1c(O)c3c(c(O)c1C2=O)C[C@@](O)(C(=O)CO)C[C@@H]3O[C@H]1C[C@H](N)[C@H](O)[C@H](C)O1` [DOXORUBICIN], the IC50 worked out at 10 µM.

The target of a further test is Apoptosis regulator Bcl-2 (Homo sapiens, UniProt P10415). Briefly: Binding affinity to BCL2.
Chain of Apoptosis regulator Bcl-2 (P10415 whole entry): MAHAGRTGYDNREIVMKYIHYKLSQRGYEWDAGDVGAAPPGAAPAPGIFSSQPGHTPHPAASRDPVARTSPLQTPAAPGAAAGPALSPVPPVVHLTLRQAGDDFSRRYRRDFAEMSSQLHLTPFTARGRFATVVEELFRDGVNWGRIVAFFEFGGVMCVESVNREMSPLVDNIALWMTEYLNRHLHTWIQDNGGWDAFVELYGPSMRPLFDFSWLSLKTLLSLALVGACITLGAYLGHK
What is called Ki is a dissociation constant, usually derived from enzyme kinetics or from competition with a known ligand. Low values mean tighter binding, high ones weaker binding. `COC(=O)NC(CCSC)C(=O)Oc1ccc(Nc2nc3c(s2)C(=O)c2ccccc2C3=O)cc1` (configuration not stated) showed a Ki of 1290 nM.

For the compound `Oc1cc(O)c2c(c1)O[C@H](c1ccc(O)c(O)c1)[C@H](O)C2` [CATECHIN], the Ki is > 100000 nM.

As to `O=C(O[C@@H]1Cc2c(O)cc(O)cc2O[C@@H]1c1ccc(O)c(O)c1)c1cc(O)c(O)c(O)c1` [EPICATECHIN GALLATE], the affinity corresponds to a Ki of 229 nM.

Consider `O=C(O[C@@H]1Cc2c(O)cc(O)cc2O[C@@H]1c1cc(O)c(O)c(O)c1)c1cc(O)c(O)c(O)c1` [EPIGALOCATECHIN GALLATE], for which the Ki is 234 nM.

`Oc1cc(O)c2c(c1)O[C@H](c1cc(O)c(O)c(O)c1)[C@H](O)C2` [EPIGALLOCATECHIN]: the Ki was > 100000 nM.

The compound `O=C(O[C@H]1Cc2c(O)cc(O)cc2OC1c1cc(O)c(=O)c2c(O)c(O)cc([C@H]3Oc4cc(O)cc(O)c4C[C@H]3O)c2c1)c1cc(O)c(O)c(O)c1` (some centres not stated) had a Ki of 1230 nM.

The compound `CCCC[C@H]1C(=O)O[C@H](C)[C@H](NC(=O)c2cccc(NC=O)c2O)C(=O)O[C@@H](C)[C@@H]1OC(=O)CC(C)C` [ANTIMYCIN A3] had a Ki of 832 nM. The Ki values of the last two compounds are within 1.5-fold of each other.

Take `Oc1cc(O)c2c(c1)O[C@H](c1ccc(O)c(O)c1)[C@H](O)C2` [(-)-EPICATECHIN]: the inhibitory constant (Ki) is > 100000 nM.

In turn, `O=c1c(O)cc([C@H]2Oc3cc(O)cc(O)c3C[C@H]2O)cc2c([C@H]3Oc4cc(O)cc(O)c4C[C@H]3O)cc(O)c(O)c12` [THEAFLAVIN] had a Ki of 692 nM.
